Measured values taken from ChEMBL document CHEMBL1147538, “Antibacterial activity of glycine betaine analogues: involvement of osmoporters” (Bioorg Med Chem Lett, 2004).

Assays:
Assay type in all cases: functional, organism-based
[1] = system: Acinetobacter baumannii; assay: Effect (1 mM) on Acinetobacter baumannii growth under stressing conditions; Expressed as absorbance (OD) at 570 nm; Control 1.14 nm
Procedure, shortened: (§1)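 Aerobic culture in a defined classic medium (M63, M9, SMM or LAS, chosen per species). Hyperosmotic stress was imposed with NaCl at 0.3–0.5 M final, set by each bacterium's salt tolerance. Each betaine analogue was added at 1 mM. Bacterial yield was read as absorbance at 570 nm and compared with a control culture without analogue.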

[2] = system: Aeromonas hydrophila; assay: Effect (1 mM) on Aeromonas hydrophila growth under stressing conditions; Expressed as absorbance (OD) at 570 nm; Control 1.65 nm; procedure, shortened: as §1
[3] = system: Bacillus subtilis; assay: Effect (1 mM) on Bacillus subtilis growth under stressing conditions; Expressed as absorbance (OD) at 570 nm; Control 3.20 nm; procedure, shortened: as §1
[4] = system: Brevibacterium linens; assay: Effect (1 mM) on Brevibacterium linens growth under stressing conditions; Expressed as absorbance (OD) at 570 nm; Control 1.76 nm
[5] = system: Citrobacter freundii; assay: Effect (1 mM) on Citrobacter freundii growth under stressing conditions; Expressed as absorbance (OD) at 570 nm; Control 1.09 nm; procedure, shortened: as §1
[6] = system: Corynebacterium glutamicum; assay: Effect (1 mM) on Corynebacterium glutamicum growth under stressing conditions; Expressed as absorbance (OD) at 570 nm; Control 0.87 nm; procedure, shortened: as §1
[7] = system: Enterococcus faecalis; assay: Effect (1 mM) on Enterococcus faecalis growth under stressing conditions; Expressed as absorbance (OD) at 570 nm; Control 1.16 nm
Procedure, shortened: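 Enterococcus was grown aerobically in defined M9 medium made hyperosmotic with NaCl (0.3–0.5 M final, set by tolerance). Each betaine analogue was supplied at 1 mM. Yield was read as OD at 570 nm against an untreated control.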

[8] = system: Dickeya chrysanthemi; assay: Effect (1 mM) on Erwinia chrysanthemi growth under stressing conditions; Expressed as absorbance (OD) at 570 nm; Control 1.97 nm; procedure, shortened: as §1
[9] = system: Enterobacter cloacae; assay: Effect (1 mM) on Enterobacter cloacae growth under stressing conditions; Expressed as absorbance (OD) at 570 nm; Control 1.25 nm; procedure, shortened: as §1
[10] = system: Escherichia coli; assay: Effect (1 mM) on Escherichia coli growth under stressing conditions; Expressed as absorbance (OD) at 570 nm; Control 1.24 nm; procedure, shortened: as §1
[11] = system: Klebsiella pneumoniae; assay: Effect (1 mM) on Klebsiella pneumoniae growth under stressing conditions; Expressed as absorbance (OD) at 570 nm; Control 1.80 nm; procedure, shortened: as §1
[12] = system: Pseudomonas aeruginosa; assay: Effect (1 mM) on Pseudomonas aeruginosa growth under stressing conditions; Expressed as absorbance (OD) at 570 nm; Control 1.24 nm
[13] = system: Salmonella enterica; assay: Effect (1 mM) on Salmonella enterica growth under stressing conditions; Expressed as absorbance (OD) at 570 nm; Control 1.23 nm; procedure, shortened: as §1
[14] = system: Serratia marcescens; assay: Effect (1 mM) on Serratia marcescens growth under stressing conditions; Expressed as absorbance (OD) at 570 nm; Control 1.03 nm; procedure, shortened: as §1
[15] = system: Sinorhizobium meliloti; assay: Effect (1 mM) on Sinorhizobium meliloti growth under stressing conditions; Expressed as absorbance (OD) at 570 nm; Control 1.46 nm

SMILES | Absorbance [1] | Absorbance [2] | Absorbance [3] | Absorbance [4] | Absorbance [5] | Absorbance [6] | Absorbance [7] | Absorbance [8] | Absorbance [9] | Absorbance [10] | Absorbance [11] | Absorbance [12] | Absorbance [13] | Absorbance [14] | Absorbance [15]
C[N+](C)(CC(=O)O)Cc1ccc([N+](=O)[O-])cc1 | 0.19 | 0.06 | 0.18 | 1.74 | 0.03 | 0.33 | 1.23 | 0.06 | 0.24 | 0.09 | 0.23 | 0.16 | 0.07 | 0.07 | 1.85
COc1cccc(C[N+](C)(C)CC(=O)O)c1 | 1.16 | 1.05 | 3.2 | 1.45 | 1.23 | 0.63 | 1.12 | 0.25 | 1.11 | 0.18 | 0.7 | 1.07 | 1.11 | 0.48 | 1.7
C[N+](C)(CC(=O)O)Cc1ccccc1 | 0.93 | 0.16 | 3.2 | 0.88 | 1.32 | 0.43 | 1.24 | 0.22 | 1.05 | 0.12 | 0.46 | 0.06 | 1.24 | 0.21 | 2.3
C[N+](C)(CC(=O)O)Cc1ccccc1[N+](=O)[O-] | 0.72 | 0.2 | 3.06 | 1.52 | 0.06 | 0.26 | 1.3 | 0.11 | 0.46 | 0.08 | 0.4 | 0.11 | 0.23 | 0.09 | 1.9
